Measured values from ChEMBL document CHEMBL4138205, “Oxazole-Containing Diterpenoids from Cell Cultures of Salvia miltiorrhiza and Their Anti-HIV-1 Activities” (J Nat Prod, 2017).
The source made the active and inactive calls. The calls are words filed in the database; no cut-off is given here.

Key:
[1] = system: Human immunodeficiency virus 1; assay: Antiviral activity against wild-type VSV-G pseudotyped HIV1 infected in HEK293 cells at 10 uM pretreated for 15 mins followed by viral infection measured after 48 hrs by luciferase reporter gene assay relative to control; format: functional; settings: Human immunodeficiency virus 1, HEK293
Summary of the method: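 Single-concentration screen: compound at final 10 μM added to HEK 293T cells 15 min before VSV-G/HIV-1 infection; cell lysate luciferase measured 48 h postinfection and infectivity expressed relative to equal-volume DMSO solvent control.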

[2] = system: Human immunodeficiency virus 1; assay: Antiviral activity against wild-type VSV-G pseudotyped HIV1 infected in HEK293 cells assessed as time of 50% failure at 1 uM measured at 48 hrs post infection by luciferase reporter gene assay; format: functional
Summary of the method: (§1)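 Time-of-addition: HEK 293T infected with VSV-G/HIV-1, then compounds added at successive time points after infection (test compound final 0.1 μM; AZT, EFV, RAL final 1 μM); lysate luciferase read at 48 h postinfection; infectivity (%) versus untreated control.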

[3] = system: Human immunodeficiency virus 1; assay: Antiviral activity against HIV1 pNL4-3 infected in HEK293 cells assessed as reduction in viral transcription by measuring decrease in luciferase activity at 1 uM after 20 hrs by luciferase reporter gene assay; format: functional, organism-based
Summary of the method: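 HEK 293T cells transiently transfected with the pNL4-3.luc.R−E− HIV-1 reporter plasmid (luciferase gene) for 4 h. The test compound was then added at 0.001−1 μM final and incubated for an additional 20 h. Luciferase activity was read 24 h post-transfection as a measure of viral gene expression; n = 2.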

[4] = system: Human immunodeficiency virus 1; assay: Antiviral activity against wild-type VSV-G pseudotyped HIV1 infected in HEK293 cells pretreated for 15 mins followed by viral infection measured after 48 hrs by luciferase reporter gene assay; format: functional, organism-based; settings: Human immunodeficiency virus 1, HEK293
[5] = system: Human immunodeficiency virus 1; assay: Antiviral activity against VSV-G pseudotyped HIV1 infected in human MT2 cells pretreated for 15 mins followed by viral infection measured after 48 hrs by luciferase reporter gene assay; format: functional, organism-based; settings: Human immunodeficiency virus 1, MT2
[6] = system: Human immunodeficiency virus 1; assay: Antiviral activity against HIV1 NL4-3 infected in human MT2 cells measured after 72 hrs post infection by fluorAce beta-galactosidase reporter gene assay; format: functional, organism-based; settings: Human immunodeficiency virus 1, NL4-3, MT2, 72 h
Summary of the method: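 MT-2 cells (RPMI 1640, 10% FBS) in 384-well format infected with HIV-1 NL4-3 carrying a β-galactosidase reporter at MOI 0.01; compounds added in DMSO; β-Gal expression read at 72 h postinfection by FluorAce β-Gal reporter assay; n = 2.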

Murine leukemia virus = assay: Antiviral activity against wild-type VSV-G pseudotyped MLV infected in HEK293 cells pretreated for 15 mins followed by viral infection measured after 48 hrs by luciferase reporter gene assay; format: functional, organism-based
[7] = system: Human immunodeficiency virus 1; assay: Antiviral activity against wild-type VSV-G pseudotyped HIV1 infected in HEK293 cells assessed as time of 50% failure at 0.1 uM measured at 48 hrs post infection by luciferase reporter gene assay; format: functional; summary of the method: as §1
[8] = system: Human immunodeficiency virus 1; assay: Antiviral activity against HIV1 pNL4-3 infected in HEK293 cells assessed as reduction in viral transcription by measuring decrease in luciferase activity after 20 hrs by luciferase reporter gene assay; format: functional, organism-based
Summary of the method: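 HEK 293T transiently transfected with pNL4-3.luc.R−E− for 4 h, then treated with compound (0.001−1 μM range; AZT, EFV, RAL 1 μM) for a further 20 h; luciferase activity then measured as read-out of viral gene expression; n = 2.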

HEK293 = assay: Effect on renilla luciferase expression in HEK293 cells up to 1 uM after 24 hrs by luciferase reporter gene assay; format: ADME, cell-based; settings: human, hek293, 24 h
Summary of the method: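 A plasmid encoding Renilla luciferase (pSV40-Renilla) was transiently transfected into HEK 293T cells for 4 h. Cells were then cultured with the test compound at the indicated concentrations, and Renilla luciferase activity in cell lysates was measured 24 h post-transfection as a control for gene translation; n = 2.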

[9] = system: Human immunodeficiency virus 1; assay: Antiviral activity against HIV1 infected in HEK293 cells assessed as inhibition of basal LTR transcription after 48 hrs by dual-luciferase reporter gene assay; format: functional, organism-based
Summary of the method: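 HEK 293T cotransfected 4 h with 100 ng pLTR-Luc and 2 ng pSV40-Renilla (no Tat), then compound added; firefly and Renilla luciferase in lysates measured 48 h post-transfection by dual-luciferase assay; n = 2.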

[10] = target: T1, Protein Tat (Human immunodeficiency virus type 1 group M subtype B (isolate HXB2)(HIV-1)) (UniProt P04608); assay: Inhibition of HIV1 Tat-mediated LTR transcriptional activity expressed in HEK293 cells after 48 hrs by dual-luciferase reporter gene assay; format: cell-based; settings: Human immunodeficiency virus 1
T1 sequence (whole entry): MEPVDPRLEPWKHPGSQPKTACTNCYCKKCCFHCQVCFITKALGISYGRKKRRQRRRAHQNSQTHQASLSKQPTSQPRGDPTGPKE
Summary of the method: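 HEK 293T cotransfected 4 h with 100 ng pLTR-Luc, 70 ng pcDNA3.1-Tat and 2 ng pSV40-Renilla, then cultured with compound; lysate luciferase activities read 48 h post-transfection by dual-luciferase assay; n = 2.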

Cc1nc2c(o1)c1c(C)coc1c1ccc3c(C)cccc3c12 showed an inhibition at 10 µM [1] of 17.4%.

With Cc1cn([C@H]2C[C@H](N=[N+]=[N-])[C@@H](CO)O2)c(=O)[nH]c1=O [ZIDOVUDINE] the FT50 [2] was 7.7 h and the Activity [3] was “inactive”.

In the case of Cc1nc2c3c(c4ccc5c(c4c2o1)CCCC5(C)C)OC[C@@H]3C, the inhibition at 10 µM [1] is reported as 11.2%.

Cc1cccc2c1ccc1c3c(c4ocnc4c12)[C@@H](C)CO3 gave an inhibition at 10 µM [1] of 76.7%, an IC50 [4] of 30 nM and an IC50 [5] of 30 nM. For the same compound, the IC50 [6] was 5400 nM, the IC50 (Murine leukemia virus) was 150 nM and the FT50 [7] was “<=20 hr”. The Activity [8] was “Dose-dependent effect”, the Activity (HEK293) was “Non-Toxic” and the inhibition [9] was “Dose-dependent effect”. For the same compound, the inhibition [10] was “Dose-dependent effect”.

In the case of Cc1nc2c(o1)c1c(c3ccc4c(c32)CCCC4(C)C)OC[C@@H]1C, the inhibition at 10 µM [1] is reported as 18.3%.

O=C1Nc2ccc(Cl)cc2[C@@](C#CC2CC2)(C(F)(F)F)O1 [EFAVIRENZ] was tested, and the inhibition at 10 µM [1] was 100%, the IC50 (Murine leukemia virus) was over 10000 nM and the FT50 [2] was 10.1 h. The Activity [3] was “inactive”.

Work on Cc1nc2c(o1)c1c(c3ccc4c(C)cccc4c32)OC[C@@H]1C yielded an inhibition at 10 µM [1] of 2.82%.

Cc1cccc2c1ccc1c3c(c4oc(Cc5ccccc5)nc4c12)[C@@H](C)CO3 showed an inhibition at 10 µM [1] of 62.1% and an IC50 [4] of 1200 nM.

Cc1nnc(C(=O)NC(C)(C)c2nc(C(=O)NCc3ccc(F)cc3)c(O)c(=O)n2C)o1 [RALTEGRAVIR] was tested, and the FT50 [2] was 12 h and the Activity [3] was “inactive”.

C[C@H]1COc2c1c1ocnc1c1c3c(ccc21)C(C)(C)CCC3 gave an inhibition at 10 µM [1] of 18.7%.
